Screens deposited in PubChem by several laboratories.
Compounds with a hit are over-represented: about 2.5% of the library has one in this group of screens.
Rin1 Abl inh: blocks binding of human Rin1 to Abl | inhibition, % at 7.35 µM | AID 588664 | TR-FRET Rin1/Abl binding, biochemical | P00519+Q13671 | 0.4% of 360,000 active; in the data active = inhibition above about 5%, passing the limit was not always enough
ABHD5-PLIN5 inh: blocks binding of human ABHD5 to perilipin-5. Q00G26+Q8WTS1. inhibition, % at 4 µM. 0.78% of 360,000 active. Split G. princeps luciferase complementation, luminescence, 4 h;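 active = inhibition above the mean inhibition across every tested compound plus 3 SD, cut at about 22% in these data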;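 also: 0% = DMSO only wells and the 100% control is not disclosed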
MBD2 inh: MBD2-methylated oligo binding inhibition. Q9UBB5. TR-FRET, MBD2 binding to methylated oligonucleotide. inhibition, % at 4.4 µM. 0.31% of 370,000 active. AID 686964; in the data active = inhibition above about 13%
UHRF1 binding: UHRF1 methyl-DNA binding inhibition | Q96T88 | UHRF1 binding to methylated oligo, TR-FRET | inhibition, % at 4.4 µM | 0.75% of 370,000 active; in the data active = inhibition above about 21%;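 also: UHRF1 SRA domain binding a hemimethylated CpG hairpin DNA probe; 0% = median of test compound wells and 100% = reference inhibitor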
B2AR ag: agonists of human beta-2 adrenergic receptor inducing internalization. P07550. Am2.2-beta2AR cells, FAP receptor internalization, flow cytometry. response, % (test concentration not listed). 0.43% of 340,000 active;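 active = response above a set limit, near 3 SD of response in nonfluorescent compounds, cut at about 42% in these data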
Arr AP2 block: inhibitors of human beta-arrestin and AP2 interaction; FITC-arrestin peptide / GST-AP2 beads, flow cytometry; AP2 beta2 appendage carries R879A mutation; inhibition, % at 10 µM; 0.31% of 340,000 active; AID 504490;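 active = inhibition above a set limit, near 3 SD of compounds lacking own fluorescence, cut at about 54% in these data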;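 also: plate controls were DMSO wells for no effect and 5 µM unlabelled arrestin peptide for full effect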
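System: GST-AP2 R879A glutathione beads. Medium: PBS with 0.05% Tween 20 and 0.1% BSA. Also added: FITC-arrestin peptide, 50 nM. Incubation: 12 min plus 1 h, RT. Measured by: high-throughput flow cytometry of beads, ex 488, em 535 nm. Evaluation: percent drop in bead-associated FITC signal.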
Arr-AP2 CP1: human beta-arrestin and AP2 interaction inhibition, cherry pick | shares compounds with Arr AP2 block | GST-AP2 beads, FITC arrestin peptide binding, flow cytometry; GST-fused beta2-adaptin appendage, R879A mutant | inhibition, % at 10 µM | 2% of 1,300 active;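 active = inhibition above a set limit, roughly 3 SD of non-fluorescent compound noise, cut at about 38% in these data; inactive = inhibition at or below that limit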;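 also: loss of bead fluorescence from 50 nM FITC arrestin peptide bound to appendage; 0% = negative control wells and 100% = excess unlabelled arrestin peptide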
Target sequence (P63010 whole entry, looked up, the tested form may be a part, one chain of several): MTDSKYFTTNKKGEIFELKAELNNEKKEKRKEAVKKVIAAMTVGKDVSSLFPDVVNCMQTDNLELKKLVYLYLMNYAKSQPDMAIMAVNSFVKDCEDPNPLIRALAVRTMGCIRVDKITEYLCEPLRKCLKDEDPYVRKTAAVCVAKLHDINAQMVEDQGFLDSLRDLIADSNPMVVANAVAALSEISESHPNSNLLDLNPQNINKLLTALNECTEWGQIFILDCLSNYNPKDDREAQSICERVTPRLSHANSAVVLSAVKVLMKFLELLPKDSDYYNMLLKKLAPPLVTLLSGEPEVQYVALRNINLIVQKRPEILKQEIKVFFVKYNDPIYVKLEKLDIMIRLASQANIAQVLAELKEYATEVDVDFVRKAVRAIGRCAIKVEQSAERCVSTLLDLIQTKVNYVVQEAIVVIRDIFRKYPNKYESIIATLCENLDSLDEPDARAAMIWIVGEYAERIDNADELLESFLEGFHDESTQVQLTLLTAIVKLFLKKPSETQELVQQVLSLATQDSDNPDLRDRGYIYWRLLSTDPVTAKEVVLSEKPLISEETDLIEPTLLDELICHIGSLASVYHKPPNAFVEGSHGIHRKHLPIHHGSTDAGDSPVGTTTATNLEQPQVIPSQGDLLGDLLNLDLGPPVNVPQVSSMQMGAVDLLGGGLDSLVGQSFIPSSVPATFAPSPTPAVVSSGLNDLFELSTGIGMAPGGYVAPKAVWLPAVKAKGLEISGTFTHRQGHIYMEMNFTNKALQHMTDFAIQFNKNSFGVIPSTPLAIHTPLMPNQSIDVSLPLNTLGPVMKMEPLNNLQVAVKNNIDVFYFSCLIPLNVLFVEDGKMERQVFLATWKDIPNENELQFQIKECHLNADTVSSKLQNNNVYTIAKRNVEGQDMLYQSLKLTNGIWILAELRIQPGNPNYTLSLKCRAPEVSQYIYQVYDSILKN
GST GSH counter: disrupts GST binding to glutathione beads, arrestin-AP2 artifact; shares compounds with Arr AP2 block; GST-fluorescein binding to GSH beads, fluorescence, counter-screen; inhibition, % at 10 µM; 2% of 1,300 active;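 active = inhibition above 50%, about 3 SD of the inhibition seen with non-fluorescent compounds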;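 also: fluorescein maleimide labelled GST captured on 4 micron glutathione beads; higher means more loss of bead fluorescence from quenching or blocked binding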
Numbers without * were called inactive; . = no result shown.

SMILES | Rin1 Abl inh | ABHD5-PLIN5 inh | MBD2 inh | UHRF1 binding | B2AR ag | Arr AP2 block | Arr-AP2 CP1 | GST GSH counter
COC[C@H]1CCCN1c1cccc2c1S(=O)(=O)N(C1CC1)CCCO2 | . | . | 0 | -3 | . | . | . | .
Cc1ccccc1CN1CCC(N2CCC(C(=O)NCC3CCCO3)CC2)CC1 (centres undefined) | 0 | -1 | 3 | -3 | 9 | 65* | -2 | -5
O=C(CSc1nnc(-c2cccnc2)n1Cc1ccco1)Nc1cc(Cl)ccc1F | . | . | -3 | -2 | . | . | . | .
Cc1ccc(OCc2cc(C(=O)N(C)Cc3cnn(C)c3)no2)cc1C | 3 | -2 | -6 | 0 | . | . | . | .
CCOc1cc(/C=C\c2[nH]c(=O)[nH]c(=O)c2[N+](=O)[O-])ccc1OC(C)CC (centres undefined) | . | . | 4 | 0 | . | . | . | .
CCOC(=O)c1cc(-c2ccco2)nn1-c1ccc(C)cc1 | 1 | 3 | -1 | -1 | 7 | 8 | . | .
COc1ccccc1COC(=O)c1cccc(S(=O)(=O)N(C)Cc2ccccc2)c1 | . | . | -2 | -3 | . | . | . | .
CC(C)(C)OC(=O)n1cc(-c2ccccc2)c2c(-c3ccccc3)c(O)ccc21 | . | . | -3 | -1 | . | . | . | .
O=C(NCCN1CCOCC1)C1CCC(=O)N1Cc1ccc(F)cc1 (centres undefined) | 0 | 3 | 3 | 5 | 3 | -2 | -5 | 1
Cc1ccc(CNC(=O)CS(=O)(=O)c2cn(CC(=O)N3CCOCC3)c3ccccc23)cc1 | 2 | 1 | 5 | 0 | 5 | 60* | -1 | -12
Cc1ccc(C(=O)NC(NCc2ccco2)C(Cl)(Cl)Cl)cc1 (centres undefined) | -4 | 3 | 1 | -4 | 2 | 55* | 3 | -2
Cc1ccc2cc(CN(CCCN3CCOCC3)C(=O)NC3CCCCC3)c(=O)[nH]c2c1C | -3 | 0 | -1 | 2 | -8 | -4 | 1 | -10
O=C(OCn1nnc2ccccc2c1=O)c1ccc(S(=O)(=O)N2CCOCC2)cc1 | 3 | 5 | . | . | -9 | 5 | . | .
CCOc1cc(/C=N/NC(=O)c2ccccn2)ccc1OC(=O)c1cccs1 | 2 | 7 | 0 | -3 | 7 | 40 | . | .
CCCCCCCCN1C(=O)[C@@H](CC(=O)NCCc2ccccc2OC)C[C@@]2(C(=O)OC)C1=C[C@H](COCc1ccccc1)O[C@@H]2C | . | . | 3 | -3 | . | . | . | .
COc1ccccc1NC(=O)CC(=O)c1ccccc1 | 1 | 6 | 2 | 0 | 0 | -6 | 1 | 1
COc1ccc(CNC(=S)OC2CCC23CCC(c2ccccc2)CC3)cc1 (centres undefined) | . | . | -8 | 0 | . | . | . | .
Cc1ccccc1CC(=O)Nc1nnc(-c2cccnc2)s1 | . | . | -2 | -2 | . | . | . | .
COc1ccccc1C(=O)NCCC(=O)N1CCN(C(C)=O)CC1 | 3 | 0 | -1 | 3 | -1 | 61* | 9 | -2
CCOC(=O)COc1ccc2c(C#N)c3ccccn3c2c1 | 0 | -7 | 5 | 5 | -4 | 56* | -11 | -1
CSc1ccccc1C(=O)Nc1ccc(C)c(C)c1 | 5 | 14 | 0 | 5 | 7 | 54* | -9 | -8
COc1ccc(N2CCCN(CC(=O)Nc3ccc(Cl)c(Cl)c3)CC2)cc1 | . | . | -7 | -2 | . | . | . | .
O=S1(=O)c2c(cccc2N2CCSCC2)Oc2ccccc2CN1Cc1cn(Cc2ccc(C(F)(F)F)cc2)nn1 | . | . | -7 | 0 | . | . | . | .
COCCn1c(SCc2nc3sc(C(=O)OC)c(C)c3c(=O)[nH]2)nc2ccccc21 | 1 | 0 | 2 | -2 | 0 | 14 | . | .
CCn1c(=O)n(CC)c2cc(N3CCCC3)c(NC(=O)c3cc(Br)ccc3OC)cc21 | . | . | -4 | 0 | . | . | 4 | 1
SMILES | Rin1 Abl inh | ABHD5-PLIN5 inh | MBD2 inh | UHRF1 binding | B2AR ag | Arr AP2 block | Arr-AP2 CP1 | GST GSH counter
CC1(C(=O)Nc2ccc3c(c2)OCO3)Cc2c(-c3ccc4c(c3)OCO4)ccnc2O1 (centres undefined) | -3 | 2 | -6 | -1 | . | . | . | .
CC(=O)C1=C(C)N(Cc2ccc(Cl)cc2)C(=S)NC1c1ccccc1 (centres undefined) | . | . | 1 | -2 | . | . | . | .
Cc1ccc(Cc2ccc(C(=O)NNC(N)=S)o2)cc1 | 6 | -5 | 3 | 3 | 5 | 59* | -8 | -2
COc1ccc(C2=NN(C(=O)COc3ncnc4ccccc34)C(c3ccco3)C2)cc1 (centres undefined) | 1 | 6 | -2 | -3 | 6 | 38 | . | .
COc1ccc(OC[C@@H](O)CN2CCC(C(O)(c3ccccc3)c3ccccc3)CC2)cc1 | . | . | 1 | -3 | . | . | . | .
COc1ccc(C#CCN(Cc2ccc(OC)cc2OC)C(N)=NC(=O)CCc2ccccc2)cc1 | . | . | 0 | 0 | . | . | . | .
COc1ccc(Cn2c(NC(=O)c3ccccc3)nc(Cc3ccccc3)c2-c2ccccc2)cc1 | . | . | 2 | -2 | . | . | . | .
CC(C)(C)c1ccc(C(=O)NCC(=O)NNC(=O)c2ccccc2O)cc1 | 2 | 14 | 1 | -3 | 3 | 77* | -9 | 4
Cc1ccccc1CN1CCN(CC2CC2)CC1CCO (centres undefined) | -2 | 9 | 1 | 1 | 2 | 57* | 4 | -4
CC(C)CNS(=O)(=O)/C=C/c1ccc(F)cc1CNC(=O)OC(C)(C)C | . | . | -1 | -5 | . | . | . | .
CC(C)CC(O)(CC(C)C)c1cn(C(=O)N(c2ccccc2)c2ccccc2)nn1 | . | . | 2 | 0 | . | . | . | .
O=C(NCCc1ccc2c(c1)OCO2)c1cc(-c2ccccc2)c(N2CCOCC2)s1 | . | . | 0 | 1 | . | . | . | .
O=C(NC1CC2CCCC(C1)N2C(=S)NCCc1ccccc1)C1CC1 (centres undefined) | 1 | 1 | -5 | -1 | 12 | 56* | -2 | -3
CCCCCc1nc2sc3c(c2c(=O)n1N)CCC3 | -2 | -8 | -1 | 0 | 1 | 97* | -6 | -3
c1ccc(CCNCC2COc3ccccc3O2)cc1 (centres undefined) | -1 | 5 | 4 | 0 | -8 | 55* | -11 | 0
O=C(CSc1nc2ccccc2c(=O)n1Cc1ccc(F)cc1)NCc1cccs1 | 2 | 1 | 1 | 5 | -2 | 87* | 24 | 181*
COc1ccc(-c2nc(CCl)cs2)cc1OC | 1 | 12 | -4 | 1 | 10 | 54* | -7 | -5
Cc1ccc2nc(-c3ccccc3)c(Cc3cccc(F)c3)n2c1 | . | -5 | 2 | 16 | . | . | . | .
Cc1ccc(N/C=C2/Sc3ccccc3NC2=O)cc1 | 2 | 0 | -1 | 9 | 0 | 83* | 12 | 22
